Where “and” joins values, the source holds several entries; their conditions need not be identical. Equal entries are not always repeated.
What was measured:
HCtAEC monolayer = test: Permeability assay; type: cell-based, human; conditions: for effect on the ASP4058‐mediated inhibition of endothelial permeability: ASP4058 100 nM, TASP0277308 pretreated 1 h, EHop‐016 30 min
In short: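 HCtAECs (10^5 per well) grown overnight on collagen-coated Transwell inserts (0.4 μm pore) in growth medium, then overnight in serum-free defined medium. Compound or vehicle (0.1% DMSO) added to both compartments for 1 h. 250 μg·mL−1 FITC-dextran (2000 kDa) then added to the upper compartment; diffusion into the lower compartment read after 1 h (ex 490/em 520 nm). Antagonist pretreatment 1 h or Rac inhibitor 30 min, before 100 nM agonist. Duplicates, 37°C.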

[1] = tested on: intracranial aneurysm (IA); test: Rat IA model, histological analysis of induced IAs; type: in vivo, Sprague–Dawley rats; conditions: for growth (size) of induced IAs: KRP‐203 0.01 and BAF312 0.3 mg·kg^−1 daily
In short: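 IA induced at the right ACA-OA bifurcation, contralateral to carotid ligation. Rats randomized and given test compound p.o. (suspended in 0.5% methylcellulose) throughout. Specimens prepared at 12 weeks; 5 μm sections immunostained. Aneurysm size and infiltrating macrophage number assessed.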

Systemic blood pressure = type: in vivo, Sprague–Dawley rats; conditions: rats
In short: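 Oral dosing after IA induction, vehicle 0.5% methylcellulose. Blood pressure measured in conscious rats by tail-cuff, without anaesthesia. Systolic, mean and diastolic values each taken as the mean of at least three measurements.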

[2] = tested on: lymphocytes / monocytes in peripheral blood; test: Peripheral blood lymphocyte and monocyte count in rat IA model; type: in vivo, Sprague–Dawley rats; conditions: rats
In short: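 Oral dosing after IA induction. Agonist suspended in 0.5% methylcellulose; antagonist suspended in 5% arabic gum and given twice daily. Peripheral lymphocyte and monocyte counts taken after the dosing period (4 weeks for the antagonist).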

[3] = molecular target: S1P1 receptors in HCtAECs (Homo sapiens, UniProt P21453); test: cAMP assay; type: cell-based
Sequence of S1P1 receptors in HCtAECs (P21453 whole entry): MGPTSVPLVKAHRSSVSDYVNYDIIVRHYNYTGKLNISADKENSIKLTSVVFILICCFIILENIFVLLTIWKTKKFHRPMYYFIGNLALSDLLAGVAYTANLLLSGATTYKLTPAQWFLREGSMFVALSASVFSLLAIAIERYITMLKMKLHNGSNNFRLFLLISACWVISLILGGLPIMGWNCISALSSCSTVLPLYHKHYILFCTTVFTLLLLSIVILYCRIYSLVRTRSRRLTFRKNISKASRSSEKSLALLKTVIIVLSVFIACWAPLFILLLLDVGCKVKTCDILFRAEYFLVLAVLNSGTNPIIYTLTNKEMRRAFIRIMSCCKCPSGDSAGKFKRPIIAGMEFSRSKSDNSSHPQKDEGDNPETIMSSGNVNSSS
In short: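 HCtAECs seeded at 2 × 10^4 per well and kept overnight. Test compound diluted in HBSS (pH 7.2) containing 5 mM HEPES (pH 7.5), 0.1% fatty-acid-free BSA and 0.5 mM IBMX. Cells stimulated with 1 μM forskolin plus compound for 20 min at 37°C. Lysis in HEPES/CaCl2/Triton X-100 buffer; cAMP measured with a LANCE cAMP kit. Duplicates.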

[4] = molecular target: S1P1 receptors expressed on HCtAEC (Homo sapiens, UniProt P21453); test: S1P1 receptor internalization assay; type: cell-based; conditions: mean ± SEM, n = 5
Sequence of S1P1 receptors expressed on HCtAEC (P21453 whole entry): as above
In short: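 HCtAECs (10^5 per well) seeded overnight, then exposed for 1 h at 37°C to test compound diluted in serum-free defined medium. Cells washed in ice-cold PBS and detached with Accutase. Staining with mouse anti-S1P1 (30 min on ice), then PE anti-mouse IgG; IgG2b isotype control; dead cells excluded by 7-AAD or SYTOX Blue. Isotype-subtracted geoMFI normalized to vehicle, expressed as % of control.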

[5] = tested on: THP‐1 cells across HCtAEC monolayer; test: Trans‐endothelial migration assay; type: cell-based, human; conditions: MCP‐1 100 ng·mL^−1, 3 h
In short: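 HCtAECs (10^5 per well) grown overnight on Transwell inserts (5.0 μm pore) in growth medium. Compound in serum-free defined medium, or vehicle (0.1% DMSO), added to both compartments. At the same time, THP-1 cells (5 × 10^5) added above and MCP-1 (100 ng·mL−1) below. After 3 h at 37°C, migrated cells quantified by ATP luminescence. Antagonist co-added with 100 nM agonist; duplicates.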

THP‐1 cells = test: Chemotaxis assay; type: cell-based, human; conditions: 100 nM ASP4058, MCP‐1 10 ng·mL^−1, 3 h
In short: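 Migrated-cell Transwell assay (5.0 μm pore) without an endothelial layer. Test compound diluted in RPMI 1640 with 0.1% fatty-acid-free BSA; compound or vehicle (0.1% DMSO) added to both compartments. THP-1 cells (5 × 10^5 per well) added to the upper and MCP-1 (10 ng·mL−1) to the lower compartment simultaneously. After 3 h at 37°C, migrated cells quantified by ATP-based luminescence; duplicates.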

[6] = tested on: IA walls at ACA‐OA bifurcation; test: In vivo vascular permeability assay; parameters: species or system Sprague–Dawley rats; conditions: day 7, BAPN
In short: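 Rats after IA induction, with 3-aminopropionitrile to facilitate formation, dosed p.o. once daily from just after surgery; vehicle 0.5% methylcellulose. On day 7, under deep anaesthesia, Evans blue (45 mg·kg−1) injected intra-arterially via the right common carotid (proximal side clamped), then 4% paraformaldehyde perfusion. Age-matched Sprague–Dawley rats served as controls. Frozen sections imaged confocally (ex 620/em 680 nm); stained area thresholded, particles >4 pixel square counted.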

[7] = Plasma concentration of ASP4058 in rat aneurysm model; type: in vivo, rats
In short: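 Rats dosed orally at 0.01 mg·kg−1 for 12 weeks. Plasma collected just before and 1, 2, 4, 8 and 24 h after the last dose. Plasma separated by centrifugation and stored at −20°C or lower. Samples prepared by protein precipitation and quantified by HPLC–tandem mass spectrometry.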

[8] = tested on: intracranial aneurysm (IA); test: Non‐human primate model of IAs; type: in vivo; conditions: Macaca fascicularis, 0.1 mg·kg^−1 once daily, 52 weeks, n = 3
In short: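 Female Macaca fascicularis (11 years old, 3.4 kg average), held under a 12 h light–dark cycle. IAs induced by two-step surgery at a 2 week interval. Test compound given once daily. At 52 weeks, five intracranial bifurcation sites per animal examined for IA formation, scored as breakage of the lamina elastica.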

hS1P1 = conditions: S1P2, S1P3, S1P4 versus S1P1/S1P5; ref Yamamoto et al., 2014; cited from earlier work
[9] = rats, oral, 14 days at 0.1 mg·kg^−1; ref Yamamoto et al., 2014; cited from earlier work
[10] = rats, TASP0277308 100 or 300 mg·kg^−1 p.o. twice daily, 4 weeks, BAPN
[11] = TASP0277308 100 or 300 mg·kg^−1 p.o. twice daily, 4 weeks
[12] = KRP‐203 0.01 or BAF312 0.3 mg·kg^−1, 4 weeks after IA induction
[13] = p.o., 12 weeks after IA induction

Compound: CCn1c(Oc2cccc(N3CCN(C)CC3)c2)nnc1[C@@H](C)NS(=O)(=O)c1ccc(Cl)c(Cl)c1 [TASP0277308, 3,4‐dichloro‐N‐[(1R)‐1‐{4‐ethyl‐5‐[3‐(4‐methylpiperazin‐1‐yl)phenoxy]‐4H‐1,2,4‐triazol‐3‐yl}ethyl]benzenesulfonamide, reference compound]
- effect on the ASP4058‐mediated inhibition of endothelial permeability (HCtAEC monolayer): reversed
- macrophage infiltration in IA lesions [1, 10]: did not suppress
- size of the IA [1, 10]: did not suppress either the macrophage infiltration in IA lesions or reduce the size
- systemic blood pressure (Systemic blood pressure; [11]): without influencing
- peripheral lymphocyte count [2, 11]: potently decreased
- peripheral monocyte count [2, 11]: without influencing

Compound: Cl.NC(CO)(CO)CCc1ccc(Sc2cccc(OCc3ccccc3)c2)cc1Cl [KRP‐203, 2‐amino‐2‐[2‐(4‐{[3‐(benzyloxy)phenyl]sulfanyl}‐2‐chlorophenyl)ethyl]propane‐1,3‐diol hydrochloride, reference compound]
- growth (size) of induced IAs ([1]; rats, 4 weeks, BAPN): significantly suppressed the growth
- systemic blood pressure (Systemic blood pressure; [12]): without influencing

Compound: C[C@H](Oc1ccc(-c2nc(-c3ccc4[nH]cnc4c3)no2)cc1C(F)(F)F)C(F)(F)F.Cl [ASP4058, 5‐{5‐[3‐(trifluoromethyl)‐4‐{[(2S)‐1,1,1‐trifluoropropan‐2‐yl]oxy}phenyl]‐1,2,4‐oxadiazol‐3‐yl}‐1H–benzimidazole hydrochloride]
- IC50 [3]: 2.1 nM
- S1P1 receptor expression level on HCtAECs (surface, δ geoMFI) ([4]; 100 nM ASP4058, 1 h): 86 ± 14 % of control
- S1P1 receptor expression level on HCtAECs (surface, δ geoMFI) ([4]; 1000 nM ASP4058, 1 h): 23 ± 4.3 % of control
- leakage of FITC‐dextran (2000 kDa) across the endothelial monolayer (HCtAEC monolayer; 10 nM ASP4058, 1 h treatment, 1 h diffusion, concentration‐dependent): statistically significant inhibition
- MCP‐1‐induced trans‐endothelial migration of THP‐1 cells [5]: concentration‐dependently inhibited
- MCP‐1‐dependent migration (chemotaxis) of THP‐1 cells without HCtAEC monolayer (THP‐1 cells): failed to inhibit
- Evans blue leakage (stained area) at the ACA‐OA bifurcation after IA induction ([6]; rats, 0.1 mg·kg^−1 p.o. once daily): almost complete suppression
- Evans blue leakage (stained area) at the ACA‐OA bifurcation after IA induction ([6]; rats, 0.01, 0.1 mg·kg^−1 p.o. once daily): dose‐dependently ameliorated
- IA development measured by the size of the IA induced ([1]; rat model, p.o. during entire period of IA induction, 12 weeks): dose‐dependently suppressed IA development
- incidence of IAs ([1]; rat model, p.o. during whole period, 12 weeks): did not affect the incidence
- dose at which the suppressive effect on the size of the IA was observed ([1]; rat model, p.o., 12 weeks): 0.01 mg/kg
- macrophage infiltration in the lesion ([1]; rat model, p.o., 12 weeks after induction): inhibited the macrophage infiltration
- expression of MCP‐1 in the IA lesion ([1]; rats, ASP4058 0.03 mg·kg^−1, immunostaining): almost completely suppressed
- IA‐associated degenerative change of the media (thinning of smooth muscle layer) ([1]; rats, ASP4058 0.03 mg·kg^−1, α‐SMA staining, 12 weeks): ameliorated the IA‐associated degenerative change of the media
- enlargement of pre‐existing aneurysm ([1]; rats, ASP4058 0.1 mg·kg^−1 once daily started 1 week after IA induction, examined at 7 weeks, BAPN): significantly inhibited the enlargement
- blood pressure (Systemic blood pressure; ASP4058 0.1 mg·kg^−1 started 1 week after induction, measured at 7 weeks): without affecting the blood pressure
- systemic blood pressure (Systemic blood pressure; ASP4058 p.o. for 12 weeks after IA induction): without significantly influencing
- peripheral lymphocyte number ([2]; ASP4058 0.01 mg·kg^−1 p.o., 12 weeks): did not decrease
- monocyte count in peripheral blood ([2]; ASP4058 p.o., 12 weeks after IA induction): without significantly influencing
- dose at which the decrease in lymphocyte count reached a plateau [2, 13]: 0.1 mg/kg
- dose suppressing the lymphocyte number in peripheral blood [2, 13]: higher than 0.03 mg·kg^−1
- Plasma concentration, 4 h ([7]; 0.01 mg·kg^−1, 12 weeks, 4 h after last administration, mean ± SEM, n = 3): 8.8 ± 1.6 nM
- Plasma concentration, 24 h ([7]; 0.01 mg·kg^−1, 12 weeks, 24 h after last administration, mean ± SEM, n = 3): 4.5 ± 0.6 nM
- Plasma concentration, Pre ([7]; 0.01 mg·kg^−1, 12 weeks, just before last administration, mean ± SEM, n = 3): 5.4 nM and 5.4 ± 0.7 nM
- concentration at 1 h ([7]; plasma, oral, 0.01 mg·kg^−1): 6.3 ± 0.9 nM
- concentration at 2 h ([7]; plasma, oral, 0.01 mg·kg^−1): 4.9 ± 1.6 nM
- concentration at 4 h ([7]; plasma, oral, 0.01 mg·kg^−1): 8.8 nM
- concentration at 8 h ([7]; plasma, oral, 0.01 mg·kg^−1): 7.9 ± 1.4 nM
- concentration at 24 h ([7]; plasma, oral, 0.01 mg·kg^−1): 4.5 nM
- IA formation compared with the vehicle‐treated group [8]: tended to be suppressed
- potency for other S1P receptor subtypes relative to S1P1 and S1P5 (times less) (hS1P1): at least 100 times
- plasma concentration at the maximum [9]: 16.4 ± 0.463 ng/mL
- plasma concentration at the maximum (equivalent) [9]: 37.1 ± 1.05 nM

Compound: CCc1cc(/C(C)=N/OCc2ccc(C3CCCCC3)c(C(F)(F)F)c2)ccc1CN1CC(C(=O)O)C1 [BAF312, 1‐{4‐[(1E)‐N‐{[4‐cyclohexyl‐3‐(trifluoomethyl)benzyl]oxy}ethanimidoyl]‐2‐ethylbenzyl}azetidine‐3‐carboxylic acid, reference compound]
- growth (size) of induced IAs ([1]; rats, 4 weeks, BAPN): significantly suppressed the growth
- systemic blood pressure (Systemic blood pressure; [12]): without influencing

Compound: CCn1c2ccccc2c2cc(Nc3ccnc(NCCCN4CCOCC4)n3)ccc21 [EHop‐016]
- effect on the ASP4058‐mediated inhibition of endothelial permeability (HCtAEC monolayer): ameliorated the effect of ASP4058 on permeability

Compound: CCCCCCCCc1ccc(CCC(N)(CO)CO)cc1.Cl [fingolimod, 2‐amino‐2‐[2‐(4‐octylphenyl)ethyl]propane‐1,3‐diol hydrochloride, reference compound]
- size of IAs induced ([1]; rats, fingolimod daily during whole period, 4 weeks, BAPN): significantly exacerbated the IA size
- systemic blood pressure (Systemic blood pressure; fingolimod for 4 weeks after IA induction): without influencing
